According to paper PMC9009525 (ACS synthetic biology, 2021):
Ends that are not written are not given here.

System: T7 Express LysY/I^q E. coli
Test: Induction test: growth
Format: cell-based, Escherichia coli
Details: 0.50 mM IPTG, LB with kan, 37 °C, OD600 over nine hours
How it was run: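 T7 Express LysY/Iq E. coli transformed with 80 ng pETh vector carrying oncocin or a negative control, each separately. After SOC recovery, cells were pelleted and resuspended in LB with 50 µg mL-1 kanamycin. This suspension seeded LB-kanamycin (1:100) containing 0 to 0.50 mM IPTG. Cultures were shaken at 250 rpm at 37 °C for nine hours, with OD600 read every 50 minutes.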

## VDKPPYLPRPRPPRRIYNR-NH2 (C-terminus assumed) [oncocin]
  growth of oncocin-expressing E. coli upon induction (in words): nearly complete growth inhibition
